# Screening data: PubChem, Broad Institute
# Only some compounds are listed: those with a hit (about 2.1% of all), similar ones and a draw of the others.
# miR-122 sensor: miR-122 Renilla sensor signal increase in Huh7, primary screen, miR-122 inhibitor project, cell-based, single point, plate reader; Huh7 miR-122 Renilla luciferase sensor, 48 h; neutral wells = 0, positive control = 100; activation (reporter increase), % at 12.5 µM; hit rate 0.3% among 340,000;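 active = mean replicate activation score at least 90 and every replicate individually at or above 90; inconclusive = only one of the two criteria met; inactive = neither criterion met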;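 also: higher luciferase means less miR-122 activity so hits act as miR-122 inhibitors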
# ARNT-TACC3 inh: disruptors of ARNT/TACC3 protein interaction, primary screen, biochemical, AlphaScreen, single concentration; inhibition, % at 9.99 µM; AlphaScreen His-ARNT PAS-B/GST-TACC3 binding, luminescence; TACC3 fragment carries E629A point mutation; Transforming acidic coiled-coil-containing protein 3 (Homo sapiens), Q9Y6A5; hit rate 0.66% among 390,000;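 active = mean inhibition of replicates at least 50% and at least half of replicates each reaching 50%; inconclusive = half or more replicates reach 50% but mean below 50%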;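 also: 0% = complete ARNT plus TACC3 wells and 100% = ARNT alone without TACC3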
# CAL PDZ FP-1: untagged CAL PDZ binding inhibitors, primary screen, biochemical, fluorescence polarization, HTS. AID 602252, 2012. inhibition, % at 24.9 µM. hit rate 0.92% among 300,000. purified CAL PDZ, TMR-peptide fluorescence polarization, 1 h. Golgi-associated PDZ and coiled-coil motif-containing protein (Homo sapiens), Q9HD26;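 active = mean inhibition of at least 30% with at least half of replicates also reaching 30%; inconclusive = no clear call, values can overlap the other calls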;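 also: 0% = DMSO neutral control and 100% = excess unlabeled competitor peptide PRC23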
# CAL PDZ FP-2: CAL PDZ peptide-binding inhibitors, primary screen, biochemical, fluorescence polarization, Cer-tagged CAL PDZ, HTS; purified CAL PDZ, TMR-peptide fluorescence polarization, 1 h; AID 504414, 2011; hit rate 0.02% among 330,000; inhibition, % at 20 µM; Golgi-associated PDZ and coiled-coil motif-containing protein (Homo sapiens), Q9HD26;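 active = highest replicate inhibition of at least 40%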;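 also: plate controls were DMSO neutral control wells for no effect and unlabeled competitor peptide control wells for full effect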
#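 Material – purified CerCALP PDZ construct · Detection – FP readout, S and P plane fluorescence · Measure – percent inhibition from loss of millipolarization · Controls – unlabelled peptide for full inhibition, DMSO wells as neutral · Probe or stimulus – TMR-labelled reporter peptide T*-PRC34 bound in PDZ groove · Times – 1 h at RT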
# SR-BI DiI-HDL act: activators of SR-BI mediated DiI-HDL uptake, primary screen, ldlA[mSR-BI] CHO cells, DiI fluorescence. 3 h; 100 = double the neutral-control signal. hit rate 0.096% among 320,000. activation, % at 12.5 µM;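 active = mean replicate activation of at least 60% and every replicate at or above 60%; inconclusive = mean or all-replicate condition met, but not both; inactive = mean below 60% and not all replicates reaching 60%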;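 also: 0% = median plate neutral-control signal and 100% = twice that signal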
#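 System: LDL receptor-deficient CHO ldlA cells overexpressing murine SR-BI | Timing: 3 h uptake period with compound, 37 °C | Medium: HEPES-buffered (25 mM, pH 7.4) F12 plus 0.5% BSA | Dosing: Single-point compound dose | Signal: Bottom-read fluorescence, 550/595 nm | Read-out: Retained DiI signal reflecting DiI-HDL uptake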
# SR-BI DiI inh: inhibitors of SR-BI mediated HDL lipid uptake, primary screen, ldlA[mSR-BI] cells, fluorescence, single point. Scavenger receptor class B member 1 (Mus musculus), Q61009. ldlA[mSR-BI] CHO cells, DiI-HDL uptake fluorescence, 3 h. inhibition, % at 12.5 µM. hit rate 0.96% among 320,000;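 active = mean replicate inhibition of at least 70% and a set share of replicates each scoring 70 or more; inconclusive = meets just one of the two criteria; inactive = fails both criteria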;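 also: 0% = median of neutral control wells and 100% = median of positive control wells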
# Target sequence (Q61009 whole entry, looked up): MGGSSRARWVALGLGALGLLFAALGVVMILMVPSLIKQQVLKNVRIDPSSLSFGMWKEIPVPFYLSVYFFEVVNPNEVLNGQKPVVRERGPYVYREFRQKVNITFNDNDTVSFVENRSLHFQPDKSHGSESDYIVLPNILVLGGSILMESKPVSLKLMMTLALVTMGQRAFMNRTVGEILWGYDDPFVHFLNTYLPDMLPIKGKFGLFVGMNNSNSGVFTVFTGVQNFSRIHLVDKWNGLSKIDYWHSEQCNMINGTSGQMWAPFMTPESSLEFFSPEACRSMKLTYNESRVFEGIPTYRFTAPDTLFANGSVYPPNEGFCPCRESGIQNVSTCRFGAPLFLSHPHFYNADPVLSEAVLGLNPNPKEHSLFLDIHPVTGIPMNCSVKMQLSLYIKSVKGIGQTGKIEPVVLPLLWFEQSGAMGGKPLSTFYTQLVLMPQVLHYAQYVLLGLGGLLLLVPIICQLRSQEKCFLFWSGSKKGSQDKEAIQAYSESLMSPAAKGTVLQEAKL
# * = called active by the depositor; ? = inconclusive; nt = no result given; + = active, no number; [ ] = dose if it differs, or a comment.
SMILES,miR-122 sensor,ARNT-TACC3 inh,CAL PDZ FP-1,CAL PDZ FP-2,SR-BI DiI-HDL act,SR-BI DiI inh
C[C@@H]1CN([C@@H](C)CO)C(=O)c2cccc(NC(=O)C3CCCCC3)c2O[C@H]1CN(C)Cc1ccc(C(F)(F)F)cc1,52[16.7 µM],-3,nt,nt,nt,nt
Cc1cccc(NCC(=O)NNC(=S)Nc2ccccc2)c1,nt,47*,-1,-1,-7,7
O=C(COC(=O)c1ccc[nH]c1=O)NCC1CCCO1 (stereo not drawn),-2,-6,56*,0,10,-10
COc1ccc(-c2oc(NC(=O)c3ccc(C)cc3)c(C#N)c2-c2ccc(OC)cc2)cc1,-2,-5,nt,0,-45,45
COc1ccc(C(=O)O/N=C(\N)c2ccccc2)cc1OC,-3,3,43*,nt,-1,1
CC(=O)/C(N=Nc1cccc(C(F)(F)F)c1)=C(\C)O,4,-2,-9,-1,-3,3
C/C(=C\C(=O)O)C12CC3CC(CC(C3)C1)C2,4,-5,31*,nt,8,-8
Cc1ccc(S(=O)(=O)N(C)C[C@H]2Oc3ccc(NC(=O)CCN4CCOCC4)cc3C(=O)N([C@H](C)CO)C[C@@H]2C)cc1,-2[16.7 µM],0,nt,nt,nt,nt
N#Cc1ccc(-c2ccc3c(c2)[C@H]2[C@H](CCN2Cc2ccc4c(c2)OCO4)[C@H](CO)N3)cc1,-4[16.7 µM],-7,nt,nt,nt,nt
CC(C)(C)[C@@H]1CCC(=O)N(CC[C@H](Sc2ccc(Br)cc2)c2ccccc2)CC1,nt,10,-2,0,-82,82*
O=C(CN1c2ccccc2Sc2ccccc21)NNC(=O)Nc1cccc(Cl)c1,113*,-3,-2,0,-35,35
Cc1ccccc1N(C(=O)c1csnn1)C(C(=O)NC1CCCC1)c1ccncc1 (stereo not drawn),nt,1,33*,-2,15,-15
CCc1nnc2sc(-c3ccc(NC(=O)CSc4ccc(Cl)cc4)cc3)nn12,-1,2,-2,-2,nt,77*
N#CCNC(=O)c1nn2c(C(F)(F)F)cc(-c3ccccc3)nc2c1Br,nt,-28,75*,nt,-20,20
O=C(Nc1ccc(Cl)cc1)c1cc(Br)ccc1OCC(=O)N1CCOCC1,-1,5,3,-1,-82,82*
CCOc1ccc(C(=O)Nc2cccc(C(=O)O)c2)cc1Cl,1,nt,nt,-1,6,-6
COc1ccc(NS(=O)(=O)c2cccc(NC(=O)c3ccccn3)c2)cc1,34,0,-2,-1,nt,nt
O=C(O)c1cc2ccccc2cn1,-1,77*,-3,1,-1,1
O=C(O)C1=C(C2CCCCC2)C(=O)c2ccccc21,nt,-4,-2,0,17,-17
O=S(=O)(c1ccc(Cl)cc1)N1CCN(Cc2ccc(O)c3ncccc23)CC1,nt,41,1,-2,-33,33
Cc1noc(C)c1S(=O)(=O)Nc1ccc2c(c1)C(=O)N([C@H](C)CO)C[C@H](C)[C@H](CN(C)S(=O)(=O)c1ccccc1)OCCCC[C@H](C)O2,-5[16.7 µM],-5,nt,nt,nt,nt
Cc1nc(Cl)sc1C(=O)Nc1cccc(Cl)c1,-1,5,-12,nt,-20,20
COc1ccc(Nc2nc(-c3cccs3)cs2)c(OC)c1,0,-6,-3,1,-54,54
CCOC(=O)Cc1nnc(Nc2cccc(C)c2)c2ccccc12,5,-1,-7,-1,-40,40
CCOC(=O)CCc1ccc(NC(=O)/C=C/c2ccc([N+](=O)[O-])o2)cc1,nt,6,-4,0,-74,74*
SMILES,miR-122 sensor,ARNT-TACC3 inh,CAL PDZ FP-1,CAL PDZ FP-2,SR-BI DiI-HDL act,SR-BI DiI inh
Cc1nnc(N2CCC(C(=O)N3CCCCC3)CC2)c2nn(-c3ccc(Cl)cc3)c(C)c12,nt,0,-4,-4,-46,46
CCOc1ccc(NC(=O)Nc2cc(OCC(F)(F)F)cc(OCC(F)(F)F)c2)cc1,nt,2,-1,-2,-75,75*
O=C(NNC(=O)c1cc2ccccc2cc1O)c1cccs1,nt,nt,-2,-4,-115,115*
CC(C)=C1CCC(C)CC1=NNC(N)=S (stereo not drawn),-9,4,-1,-1,-62,62
CC(=NNC(=O)c1ccncc1)c1ccc(O)cc1O,nt,85*,-4,0,-4,4
O=C(NC(N1CCOCC1)C(Cl)(Cl)Cl)c1ccc(F)cc1 (stereo not drawn),nt,-1,76*,1,10,-10
CC1(C)Cc2ccccc2C2=NNC(=O)C2=N1,0,61*,-6,1,-12,12
Cc1cccc(COc2ccccc2C(=O)OCC(=O)N(C)c2c(N)n(Cc3ccccc3)c(=O)[nH]c2=O)c1,-2,0,-1,-2,-87,87*
Cc1noc(C)c1S(=O)(=O)N(C)C[C@@H]1OCCCC[C@H](C)Oc2ccc(NC(=O)NC(C)C)cc2C(=O)N([C@H](C)CO)C[C@H]1C,5[16.7 µM],2,nt,nt,nt,nt
Cc1[nH]n(-c2ccccc2)c(=O)c1CCO,nt,1,-1,0,17,-17
CCOC(=O)/C(=N\Nc1ncnc2ccccc12)c1ccc(OC)cc1,0,14,0,-2,-19,19
CCNC1=C(Cl)C(=O)c2ccccc2C1=O,-2,15,5,0,25,-1
C[C@@H]1CN([C@@H](C)CO)S(=O)(=O)c2ccc(C#Cc3ccccn3)cc2O[C@H]1CN(C)C(=O)C1CC1,17[16.7 µM],22,nt,nt,nt,nt
COc1ccc(S(=O)(=O)N(C)C[C@@H]2Oc3ncc(-c4ccncc4)cc3C(=O)N([C@@H](C)CO)C[C@@H]2C)cc1,16[16.7 µM],-2,nt,nt,nt,nt
COc1ccc(/C=C/C(=O)c2ccc3c(c2)OCO3)c(OC)c1,145*,14,-4,-3,-2,2
